Compounds with a hit are over-represented: about 1.9% of the library has one in this group of screens.
RAD52 inh – RAD52 DNA annealing inhibitors, primary screen, biochemical, FRET, single point, set 2 | recombinant RAD52 DNA annealing, FRET fluorescence | inhibition, % at 18.7 µM | hit rate 0.46% among 360,000 | AID 651710, 2012;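 active = every replicate showing at least 50% inhibition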
Target sequence (P43351 whole entry, looked up): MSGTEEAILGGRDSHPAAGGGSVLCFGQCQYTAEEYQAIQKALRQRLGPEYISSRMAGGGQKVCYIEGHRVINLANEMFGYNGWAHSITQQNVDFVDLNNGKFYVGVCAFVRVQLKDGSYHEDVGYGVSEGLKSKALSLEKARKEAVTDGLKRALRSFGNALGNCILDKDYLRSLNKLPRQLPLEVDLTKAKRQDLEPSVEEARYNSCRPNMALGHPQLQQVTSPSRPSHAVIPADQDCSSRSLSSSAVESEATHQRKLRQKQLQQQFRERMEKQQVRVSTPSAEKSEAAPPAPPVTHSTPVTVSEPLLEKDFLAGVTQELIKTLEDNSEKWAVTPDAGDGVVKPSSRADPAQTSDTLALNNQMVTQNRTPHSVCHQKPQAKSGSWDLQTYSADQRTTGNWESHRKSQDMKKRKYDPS
RAD54 branch – inhibitors of human RAD54 branch migration, primary screen, biochemical, fluorescence, single point | DNA repair and recombination protein RAD54-like (Homo sapiens), Q92698 | RAD54 Holliday junction branch migration, FAM/BHQ fluorescence | inhibition, % at 10.4 µM | hit rate 0.14% among 360,000;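 active = mean normalized replicate activity at least 40 and at least half of replicates scoring 40 or more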;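 also: inhibitors cause a drop in the FAM fluorescence signal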
Ecoli rRNA inh – reduced GFP signal of wild-type E. coli, primary screen, bacterial rRNA inhibitor project, GFP/RFP fluorescence, OD600, single point. E. coli WT GFP vs humanized-ribosome RFP mutants, 24 h; active compounds read low; DMSO median 0, no signal -100. AID 720706, 2013. hit rate 1.6% among 350,000. GFP signal change (wild-type ribosome), % (concentration not given with the values);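 active = significant combined selectivity score with lowered wild-type GFP, culture density cut under 30%, mutant RFP and density less affected; inactive = any of these conditions unmet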
Cneo AK release – Cryptococcus neoformans cell lysis inducers, primary screen, AK release luminescence, single concentration; C. neoformans lysis, adenylate kinase release luminescence, 4 h; normalised: neutral wells 0, clomiphene wells 100; lysis activity, % at 15 µM; hit rate 0.2% among 360,000;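 active = mean lysis activity across replicates of at least 80%, whatever share of replicates individually reach that level; inactive = mean lysis activity below 80%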
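Test system: log-phase Cryptococcus neoformans yeast cells; Quantity: yeast cell density of 5 × 10^6 cells/mL; Buffer or medium: YPD; Doses: single compound concentration per well; Timing: 4 h at 37 °C static, read 1 h later; Measured by: AK luminescence; Read-out basis: lysis from increased AK signal; Control set: Clomiphene as positive control.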
PglD inh – C. jejuni PglD acetyltransferase inhibitors, primary screen, biochemical, DTNB colorimetric, single point. hit rate 0.098% among 360,000. UDP-N-acetylbacillosamine N-acetyltransferase PglD (Campylobacter jejuni). inhibition, % at 12.5 µM. purified PglD enzyme, DTNB colorimetric CoA detection; in the data active = inhibition above about 16%, passing the limit was not always enough
A number is an active result; i = inactive; nt = not tested or not shown.

SMILES	RAD52 inh	RAD54 branch	Ecoli rRNA inh	Cneo AK release	PglD inh
COC(=O)/C(=C/Nc1cccc2ccccc12)[N+](=O)[O-]	i	nt	-20.6	nt	nt
CC(Oc1ccc2c(-c3ccccc3)cc(=O)oc2c1)C(=O)N[C@H](Cc1c[nH]c2ccccc12)C(=O)O (some centres not stated)	i	i	-24.1	i	i
C[C@@H]1CN(C)C(=O)c2cc(N)ccc2O[C@@H]1CN(C)S(C)(=O)=O	nt	nt	i	nt	nt
Cc1cc(CNC(=O)COc2ccccc2)c2ccccc2n1	i	nt	i	nt	nt
N#Cc1cccc(-c2ccc(C3[C@@H]4CN(C(=O)c5ccc6c(c5)OCO6)C[C@H]3N4)cc2)c1 (some centres not stated)	nt	nt	i	nt	nt
COc1cccc(S(=O)(=O)N2CCCCN3[C@H](CO)[C@H](c4ccc(C5=CCCCC5)cc4)[C@H]3C2)c1	nt	i	-32	i	i
C/C(=N\OC(=O)c1c(-c2ccccc2Cl)noc1C)c1ccncc1	i	nt	-22.9	nt	nt
COc1ccc(CN(CC(O)COCc2ccccc2)S(=O)(=O)c2ccccc2Br)cc1OC (configuration not stated)	i	i	-21	i	i
O=C(COC(=O)/C=C/c1cccc(Cl)c1)Nc1cccc(S(=O)(=O)NC2=NCCC2)c1	i	i	i	i	i
CC(C)NC(=O)Nc1ccc2c(c1)C(=O)N([C@H](C)CO)C[C@H](C)[C@H](CN(C)CC1CCCCC1)O2	i	i	i	i	i
COc1ccc2cc1Oc1ccc(cc1)CC1c3c(cc(OC)c4c3Oc3cc5c(cc3O4)CCNC5C2)CCN1C (configuration not stated)	nt	90.9	nt	i	i
C[C@@H]1CCCCO[C@@H](CN(C)Cc2ccc(C(F)(F)F)cc2)[C@@H](C)CN([C@H](C)CO)C(=O)c2cc(NS(=O)(=O)c3cn(C)cn3)ccc2O1	i	i	i	i	i
CC(C)CN(C(=O)CCNC(=O)c1ccc([N+](=O)[O-])cc1)C1CCS(=O)(=O)C1 (configuration not stated)	i	i	i	i	i
C[C@H](CO)N1C[C@H](C)[C@@H](CN(C)Cc2cccc(C(F)(F)F)c2)OCc2ccccc2-c2ccccc2C1=O	nt	nt	i	nt	nt
S=C(Nc1ccccn1)NC1CCCCC1	i	i	-23	i	i
COc1ccc(CCNS(=O)(=O)c2ccc3c(c2)NC(=O)C(C)S3)cc1OC (configuration not stated)	i	i	i	i	i
O=C(COC(=O)c1ccc(O)cc1)NC(=O)NCc1ccccc1	i	i	i	i	i
CCCn1c(=O)c2ccccc2n2c(SCCOc3ccc(OC)cc3)nnc12	i	i	-18	i	i
Cc1nc2nc(C)n(CCN3CCOCC3)c(=O)c2c(-c2cccc([N+](=O)[O-])c2)c1C(=O)CCCCCCCCCCN1CCC(c2ccccc2)(c2ccccc2)CC1	97	nt	i	nt	nt
S=C(Nc1ccccn1)NC1CCCC1	i	nt	i	nt	nt
O=C1CN(S(=O)(=O)c2ccc(Cl)cc2)c2ccccc2N1	i	i	-22.0	i	i
COc1cccc(C(=O)OCn2nnc3ccccc3c2=O)c1	i	i	-22	i	i
CCN1C(=O)[C@H]2[C@H]3CN=C(SCc4ccc(C#N)cc4)N3[C@@](CC)(C(=O)OC)[C@H]2C1=O	i	i	i	i	i
Cc1ccc(SCC(=O)Nc2ccccc2N2CCOCC2)cc1	i	i	-27.7	i	i
COc1cccc(C(=O)Nc2ccc3nc4n(c(=O)c3c2)CCCC4)c1	i	i	i	i	i
SMILES	RAD52 inh	RAD54 branch	Ecoli rRNA inh	Cneo AK release	PglD inh
CC(=O)N(C)C[C@@H]1Oc2ccc(N(C)C)cc2C(=O)N(C)C[C@H]1C	nt	nt	i	nt	nt
O=C(COC(=O)/C=C/c1ccc(Cl)cc1)Nc1cccc(S(=O)(=O)NC2=NCCCCC2)c1	i	i	-20	i	i
O=C1CN(S(=O)(=O)c2cccc(F)c2)C[C@@H]2[C@@H](c3ccc(-c4ccc(F)cc4)cc3)[C@@H](CO)N12	i	nt	i	nt	nt
O=C(Nc1cccc(Cl)c1)c1ccc(S(=O)(=O)NCC2CCCO2)cc1 (configuration not stated)	i	i	-21	i	i
COc1ccc(-c2nc(NC(=O)c3ccccc3)sc2-c2ccc([N+](=O)[O-])cc2)cc1	i	i	i	i	i
N#C/C(=C\c1ccc(O)c(O)c1)C(=O)N1CCc2ccccc21	i	i	nt	i	i
COc1ccc(C#Cc2ccc([C@H]3[C@H]4CN(C)CCCCN4[C@H]3CO)cc2)cc1	52	i	i	i	i
COCC(=O)Nc1ccc2c(c1)C(=O)N(C)C[C@H](OC)[C@@H](C)CN(C(=O)Cc1ccccn1)[C@@H](C)CO2	i	i	i	i	i
O=C(N/N=C/c1ccc([N+](=O)[O-])o1)c1cc2ccccc2o1	i	nt	i	nt	nt
Cc1noc(C)c1NC(=O)Nc1ccc2c(c1)C(=O)N([C@H](C)CO)C[C@@H](C)[C@H](CN(C)S(=O)(=O)c1ccc(F)cc1)OCCCC[C@H](C)O2	i	i	i	i	i
CNC[C@H]1OCc2ccccc2-c2c(n(C)c3ccccc23)C(=O)N([C@@H](C)CO)C[C@H]1C	nt	nt	i	nt	nt
CCc1cc(C(c2ccc(F)cc2)N2CCOCC2)c(NC(=O)c2ccccc2)s1 (configuration not stated)	nt	i	nt	i	i
COc1cccc(NC(=O)Nc2ccc3c(c2)C(=O)N(C)C[C@H](OC)[C@H](C)CN(C)[C@@H](C)CO3)c1	93.0	i	i	i	i
O=C(Nc1ccc(S(=O)(=O)NC2=NCCCCC2)cc1)c1cccs1	i	i	i	i	i
N#CC1=C2N=C(N)c3ccccc3N2C2=C(C(=O)CCC2)C1c1ccc(F)cc1 (configuration not stated)	i	i	-31.6	i	i
CN(C)CC(=O)N1[C@@H](CO)[C@H](c2ccccc2)C12CN(CC1CC1)C2	nt	nt	i	nt	nt
C[C@H]1CN([C@@H](C)CO)C(=O)c2cccc(NC(=O)C3CCCCC3)c2O[C@H]1CN(C)C(=O)Nc1ccc(C(F)(F)F)cc1	i	i	i	i	i
CC(NCc1ccccc1Cl)C(=O)Nc1ccc(C#N)cc1 (configuration not stated)	i	nt	-29	nt	nt
CCOC(=O)Cc1csc(NC(=O)c2cc(C)cc(C)c2)n1	i	i	-25	i	i
COc1cccc(F)c1C(C[N+](=O)[O-])c1c(N)n(C)c(=O)n(C)c1=O (configuration not stated)	i	i	-24.1	i	i
O=C(Nc1ccc(Cl)c(Cl)c1)N[C@H]1CC[C@H](CCn2cc(C3CCCC3)nn2)O[C@H]1CO	i	nt	i	nt	nt
CCCNC(=O)c1cc(C2CCCN(S(=O)(=O)c3cccc4cccnc34)C2)on1 (configuration not stated)	i	i	-15	i	i
COc1ccccc1CN1C[C@@H](C)[C@H](OC)CN(C)C(=O)c2cc(NC(=O)Nc3ccccc3OC)ccc2OC[C@H]1C	51.6	i	i	i	i
COc1cc(/C=C(\C#N)C(=O)N2CCc3ccccc32)ccc1O	i	i	-33	i	i
